In ChEMBL document CHEMBL3407479, “Structure-activity relationship for the oxadiazole class of antibiotics” (J Med Chem, 2015):
Converted amounts (≈) assume the structure as drawn.

What was measured:
Staphylococcus aureus [1] = assay: Antibacterial activity against vancomycin/methicillin-resistant Staphylococcus aureus VRS2 clinical isolate after 16 to 20 hrs by broth microdilution method; format: functional
Staphylococcus aureus [2] = assay: Antibacterial activity against mecA-positive, methicillin/oxacillin/tetracycline-resistant and vancomycin/linezolid susceptible Staphylococcus aureus COL after 16 to 20 hrs by broth microdilution method; format: functional
[3] = tested on: Staphylococcus epidermidis; assay: Antibacterial activity against Staphylococcus epidermidis ATCC 35547 after 16 to 20 hrs by broth microdilution method; format: functional
[4] = tested on: Staphylococcus haemolyticus; assay: Antibacterial activity against Staphylococcus haemolyticus ATCC 29970 after 16 to 20 hrs by broth microdilution method; format: functional
Enterococcus faecalis [5] = assay: Antibacterial activity against vancomycin-resistant Enterococcus faecalis 99 clinical isolate after 16 to 20 hrs by broth microdilution method; format: functional
HepG2 = assay: Cytotoxicity against human HepG2 cells assessed as cell viability after 16 hrs by XTT assay; format: cell-based; conditions: HepG2, 16 h
How it was run: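 HepG2 cells were run in triplicate in an XTT viability assay. IC50 was derived from the concentration–response data.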

Streptococcus oralis = assay: Antibacterial activity against Streptococcus oralis ATCC 9811 after 16 to 20 hrs by broth microdilution method; format: functional
Staphylococcus aureus [6] = assay: Antibacterial activity against mecA-positive, methicillin/oxacillin/tetracycline-resistant and vancomycin/linezolid susceptible Staphylococcus aureus ATCC 27660 after 16 to 20 hrs by broth microdilution method; format: functional
Staphylococcus aureus [7] = assay: Antibacterial activity against mecA-positive, ciprofloxacin/gentamicin/oxacillin/penicillin/linezolid-resistant Staphylococcus aureus NRS120 after 16 to 20 hrs by broth microdilution method; format: functional
Enterococcus faecalis [8] = assay: Antibacterial activity against vancomycin-susceptible Enterococcus faecalis 201 clinical isolate after 16 to 20 hrs by broth microdilution method; format: functional
Bacillus cereus = assay: Antibacterial activity against Bacillus cereus ATCC 13061 after 16 to 20 hrs by broth microdilution method; format: functional
Enterococcus faecium [9] = assay: Antibacterial activity against vancomycin-susceptible Enterococcus faecium 119-39A clinical isolate after 16 to 20 hrs by broth microdilution method; format: functional
Streptococcus pyogenes = assay: Antibacterial activity against Streptococcus pyogenes ATCC 49399 after 16 to 20 hrs by broth microdilution method; format: functional
Staphylococcus aureus [10] = assay: Antibacterial activity against methicillin-sensitive Staphylococcus aureus ATCC 29213 after 16 to 20 hrs by broth microdilution method; format: functional
Enterococcus faecalis [11] = assay: Antibacterial activity against Enterococcus faecalis ATCC 29212 after 16 to 20 hrs by broth microdilution method; format: functional
Bacillus licheniformis = assay: Antibacterial activity against Bacillus licheniformis ATCC 12759 after 16 to 20 hrs by broth microdilution method; format: functional
Staphylococcus aureus [12] = assay: Antibacterial activity against vancomycin/methicillin-resistant Staphylococcus aureus VRS1 clinical isolate after 16 to 20 hrs by broth microdilution method; format: functional
[13] = AUC (0 to 8 hrs) in ICR mouse at 50 mg/kg, iv; format: ADME, organism-based; design: time < 8 hr, dose 50 mg/kg, route intravenous; conditions: plasma
Enterococcus faecium [14] = assay: Antibacterial activity against vancomycin-resistant Enterococcus faecium 106 clinical isolate after 16 to 20 hrs by broth microdilution method
Enterococcus faecium [15] = assay: Antibacterial activity against Enterococcus faecium NCTC 7171 after 16 to 20 hrs by broth microdilution method; format: functional
Staphylococcus aureus [16] = assay: Antibacterial activity against mecA-positive, ciprofloxacin/gentamicin/oxacillin/penicillin/linezolid-resistant Staphylococcus aureus NRS119 after 16 to 20 hrs by broth microdilution method; format: functional
[17] = Plasma protein binding in human at 10 uM after 6 hrs by equilibrium dialysis assay; format: ADME, cell-free
[18] = Plasma protein binding in human by equilibrium dialysis assay

SMILES	MIC (Staphylococcus aureus [1])	MIC (Staphylococcus aureus [2])	MIC [3]	MIC [4]	MIC (Enterococcus faecalis [5])	IC50 (HepG2)	MIC (Streptococcus oralis)	MIC (Staphylococcus aureus [6])	MIC (Staphylococcus aureus [7])	MIC (Enterococcus faecalis [8])	MIC (Bacillus cereus)	MIC (Enterococcus faecium [9])	MIC (Streptococcus pyogenes)	MIC (Staphylococcus aureus [10])	MIC (Enterococcus faecalis [11])	MIC (Bacillus licheniformis)	MIC (Staphylococcus aureus [12])	MIC (Enterococcus faecium [14])	MIC (Enterococcus faecium [15])	PPB [17]	other results
Oc1ccc(-c2nc(-c3ccc(Oc4ccc(C(F)(F)F)cc4)cc3)no2)cc1	2 µg/mL (≈ 5.02 µM)	2 µg/mL (≈ 5.02 µM)	2 µg/mL (≈ 5.02 µM)	2 µg/mL (≈ 5.02 µM)	2 µg/mL (≈ 5.02 µM)	25.8 µg/mL (≈ 64.8 µM)	32 µg/mL (≈ 80.3 µM)	2 µg/mL (≈ 5.02 µM)	2 µg/mL (≈ 5.02 µM)	2 µg/mL (≈ 5.02 µM)	2 µg/mL (≈ 5.02 µM)	1 µg/mL (≈ 2.51 µM)	32 µg/mL (≈ 80.3 µM)	1 µg/mL (≈ 2.51 µM)	2 µg/mL (≈ 5.02 µM)	2 µg/mL (≈ 5.02 µM)	2 µg/mL (≈ 5.02 µM)	2 µg/mL (≈ 5.02 µM)	2 µg/mL (≈ 5.02 µM)	99.9%	AUC(0-t) at 8 h [13]: 44200 ng·h/mL; MIC (Staphylococcus aureus [16]): 2 µg/mL (≈ 5.02 µM)
FC(F)(F)c1ccc(Oc2ccc(-c3noc(-c4c[nH]cn4)n3)cc2)cc1		32 µg/mL (≈ 86 µM)	32 µg/mL (≈ 86 µM)	16 µg/mL (≈ 43 µM)		31.5 µg/mL (≈ 84.6 µM)	> 128 µg/mL						128 µg/mL (≈ 344 µM)	2 µg/mL (≈ 5.37 µM)			1 µg/mL (≈ 2.69 µM)		8 µg/mL (≈ 21.5 µM)	93.5%	MIC (Staphylococcus aureus [16]): 4 µg/mL (≈ 10.7 µM)
CN[C@H](CC(C)C)C(=O)N[C@H]1C(=O)N[C@@H](CC(N)=O)C(=O)N[C@H]2C(=O)N[C@H]3C(=O)N[C@H](C(=O)N[C@H](C(=O)O)c4cc(O)cc(O)c4-c4cc3ccc4O)[C@H](O)c3ccc(c(Cl)c3)Oc3cc2cc(c3O[C@@H]2O[C@H](CO)[C@@H](O)[C@H](O)[C@H]2O[C@H]2C[C@](C)(N)[C@H](O)[C@H](C)O2)Oc2ccc(cc2Cl)[C@H]1O [VANCOMYCIN]			16 µg/mL (≈ 11 µM)										0.6 µg/mL (≈ 0.414 µM)		2 µg/mL (≈ 1.38 µM)			256 µg/mL (≈ 177 µM)			
FC(F)(F)c1ccc(Oc2ccc(-c3noc(-c4n[nH]cc4Cl)n3)cc2)cc1	0.5 µg/mL (≈ 1.23 µM)	> 128 µg/mL	> 128 µg/mL	> 128 µg/mL	> 128 µg/mL	24.1 µg/mL (≈ 59.3 µM)	> 128 µg/mL	2 µg/mL (≈ 4.92 µM)	64 µg/mL (≈ 157 µM)	> 128 µg/mL	> 128 µg/mL	> 128 µg/mL	> 128 µg/mL		> 128 µg/mL	> 128 µg/mL	1 µg/mL (≈ 2.46 µM)	> 128 µg/mL	16 µg/mL (≈ 39.3 µM)	97.8%	
CCCCCCCCCC(=O)N[C@@H](Cc1c[nH]c2ccccc12)C(=O)N[C@H](CC(N)=O)C(=O)N[C@@H](CC(=O)O)C(=O)N[C@@H]1C(=O)NCC(=O)N[C@@H](CCCN)C(=O)N[C@@H](CC(=O)O)C(=O)N[C@H](C)C(=O)N[C@@H](CC(=O)O)C(=O)NCC(=O)N[C@H](CO)C(=O)N[C@@H]([C@H](C)CC(=O)O)C(=O)N[C@@H](CC(=O)c2ccccc2N)C(=O)O[C@@H]1C																					fraction unbound [18]: < 0.09
